Sampled rows, rich in hits. Any-hit rate of the full collection: about 3.1%.
OX1R antag-1 – antagonists of human orexin 1 receptor (OX1R). Orexin/Hypocretin receptor type 1 (Homo sapiens), O43613. OX1R-expressing cells, FRET antagonist read-out. inhibition, % at 6.6 µM. 330,000 tested, 1.8% active. AID 485270, 2010; in the data active = inhibition mostly above about 38%, no sharp cut-off; inactive = mostly below about 40%
Target sequence (O43613 whole entry, looked up): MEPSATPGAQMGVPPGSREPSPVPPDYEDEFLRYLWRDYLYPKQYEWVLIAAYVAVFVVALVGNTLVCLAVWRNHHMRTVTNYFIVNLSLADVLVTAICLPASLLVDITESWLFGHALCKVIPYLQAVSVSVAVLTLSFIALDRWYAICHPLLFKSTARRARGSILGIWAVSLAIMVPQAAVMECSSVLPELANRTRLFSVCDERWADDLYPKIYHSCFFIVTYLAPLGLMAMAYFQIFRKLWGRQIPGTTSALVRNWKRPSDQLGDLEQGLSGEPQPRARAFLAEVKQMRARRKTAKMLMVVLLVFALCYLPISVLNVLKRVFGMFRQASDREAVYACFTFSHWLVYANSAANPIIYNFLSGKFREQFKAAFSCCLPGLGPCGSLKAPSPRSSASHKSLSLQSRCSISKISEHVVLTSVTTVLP
GPR7 antag – GPR7 receptor antagonists, primary screen, cell-based, fluorescence, single concentration | inhibition, % at 4.4 µM | 290,000 tested, 1.1% active | AID 1861, 2009 | GPR7-expressing cells, fluorescence antagonist assay | Neuropeptides B/W receptor type 1 (Homo sapiens), P48145; in the data active = inhibition above about 16%, passing the limit was not always enough;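 also: cells stimulated with the agonist NPW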
CHO parental Ca – ATP-evoked calcium signal inhibitors, parental CHO, primary screen, counter-screen for OX1R antagonist project, cell-based, fluorescence, Fluo-8 calcium dye. parental CHO-K1, ATP-induced calcium, Fluo-8 fluorescence. inhibition, % at 5.6 µM. 330,000 tested, 0.63% active. AID 463079, 2010;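 active = inhibition above that plate's mean sample inhibition plus 3 SD, cut at about 26% in these data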
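Assay system: parental CHO cells; Read-out basis: percent inhibition of ATP-evoked calcium rise, normalized to controls; Benchmarks: ATP and no-ATP DMSO wells; Compound dosing: single nominal dose of 5.6 µM per compound; Signal: Fluo-8 calcium dye fluorescence; Also added: ATP as calcium-mobilizing challenge; Repeats: singlicate.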
GalR3 antag – GalR3 antagonists in HEK293 cells, primary screen, cell-based, fluorescence readout; inhibition, % at 3 µM; 360,000 tested, 0.44% active; HEK293 GalR3-CNG cAMP membrane potential fluorescence; galR3 body fused to GalR1 C-terminus;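 active = inhibition above the screen-wide average plus 3 SD, cut at about 13% in these data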;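 also: forskolin and galanin both at EC90 stimulate the cells; cAMP rise reported by CNG channel membrane potential dye signal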
Target sequence (O60755 1-299 limits assumed): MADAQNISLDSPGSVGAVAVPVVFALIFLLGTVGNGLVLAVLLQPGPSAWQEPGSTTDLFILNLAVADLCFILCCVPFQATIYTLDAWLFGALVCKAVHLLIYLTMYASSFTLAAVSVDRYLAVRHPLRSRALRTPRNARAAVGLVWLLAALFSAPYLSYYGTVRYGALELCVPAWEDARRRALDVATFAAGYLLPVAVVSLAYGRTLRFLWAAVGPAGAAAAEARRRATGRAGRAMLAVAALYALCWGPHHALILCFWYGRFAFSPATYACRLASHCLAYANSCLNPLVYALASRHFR
OX1R antag-2 – OX1R (HCRTR1) antagonists, primary screen, fluorescence, CHO/OX1R cells, Fluo-8 calcium, orexin A; Fluo-8 calcium fluorescence; inhibition, % at 5 µM; 330,000 tested, 0.43% active; AID 434989, 2010;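 active = inhibition above its plate's threshold, mean inhibition of all tested compounds on the plate plus 3 SD, cut at about 37% in these data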
OX1R HTRF confirm – OX1R (HCRTR1) antagonists, confirmation, cell-based, HTRF; OX1R-expressing cells, HTRF antagonist assay; 1,800 tested, 49% active; AID 492964, 2010; shares compounds with OX1R antag-1; inhibition, % at 6.6 µM; in the data active = inhibition above about 55%;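 also: CHO cells expressing OX1R stimulated with orexin A at about EC80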
CHO-K1 HTRF – signal inhibition in parental CHO-K1 cells, counter-screen for OX1R antagonist project, cell-based, HTRF | shares compounds with OX1R antag-1 | HTRF counterscreen | inhibition, % at 6.6 µM | 1,800 tested, 48% active; in the data active = inhibition above about 17%
Each line names hits and unclear results; the compound was inactive in the other large screens (follow-up assays come after a bar, where shown).

Cc1nc2ccc([N+](=O)[O-])cc2s1	none
O=C(CN1CCOCC1)Nc1cc([N+](=O)[O-])ccc1Cl	OX1R antag-1 79 | OX1R HTRF confirm inactive | CHO-K1 HTRF 35
O=c1[nH]c2cc3c(cc2cc1CN(Cc1ccccc1)Cc1nnnn1Cc1ccco1)OCCO3	none (no result: OX1R antag-1, CHO parental Ca, OX1R antag-2)
CSc1nncn1/N=C/c1ccc([N+](=O)[O-])cc1	OX1R antag-1 90 | OX1R HTRF confirm inactive | CHO-K1 HTRF 46
CC(=O)Nc1ccc(SCC(=O)c2c(N)n(Cc3ccccc3)c(=O)n(C)c2=O)cc1	none
CCOC(=O)C1=C(C(=O)OCC)C2N(Cc3ccc(C#N)cc3)c3ccccc3[C@@]23C[C@@H](C(=O)OC)N(S(=O)(=O)c2ccccc2)C3=N1 (stereo partly drawn)	none (no result: OX1R antag-1, GPR7 antag, CHO parental Ca, OX1R antag-2)
CCOC(=O)Nc1nn(-c2ccc(C)cc2)c(=O)c(C#N)c1C	OX1R antag-1 120.2 | OX1R HTRF confirm 58.1 | CHO-K1 HTRF 61.4
Clc1cccc(/C=N\Nc2nccs2)c1	OX1R antag-1 81.8 | OX1R HTRF confirm inactive | CHO-K1 HTRF inactive
O=C(Nc1ccccn1)c1ccc2ccccc2n1	OX1R antag-1 86 | OX1R HTRF confirm 68 | CHO-K1 HTRF inactive
O=C(N[C@H](C(=O)N1CCC[C@H]1C(=O)NCc1ccccc1)c1ccccc1)C1CCCC1	none (no result: OX1R antag-1, GPR7 antag, CHO parental Ca, OX1R antag-2)
Cn1ncc2c(Nc3ccc4ccccc4c3)ncnc21	OX1R antag-1 78 | OX1R HTRF confirm 78 | CHO-K1 HTRF inactive
C=CCOc1ccccc1CNCCc1ccc(S(N)(=O)=O)cc1	none
COc1ccc(CNc2nc(-c3ccccc3)nc3ccccc23)cc1OC	OX1R antag-1 85 | OX1R HTRF confirm 68 | CHO-K1 HTRF inactive
Cc1nc(C(F)(F)F)ccc1C(=O)N1CCC1(C)C(=O)NS(=O)(=O)c1ccc(C#N)cc1 (stereo not drawn)	none (no result: OX1R antag-1, GPR7 antag, CHO parental Ca, OX1R antag-2)
Cc1cccn2c(=O)c3cc(C#N)c(=NC(=O)c4ccccc4)n(Cc4ccco4)c3nc12	OX1R antag-1 88.0 (no result: GPR7 antag) | OX1R HTRF confirm inactive | CHO-K1 HTRF 41.5
O=[N+]([O-])c1c(Nc2ccccc2O)cc(N2CCOCC2)c2nonc12	OX1R antag-1 80 | OX1R HTRF confirm inactive | CHO-K1 HTRF 34
Cc1ccc([N+](=O)[O-])cc1NC(=O)CN(C)CCOc1ccccc1	none
Cc1cc(N2CCN(C(=O)OC(C)(C)C)C[C@H]2C)ccc1N1CCS(=O)(=O)CC1	none (no result: OX1R antag-1, GPR7 antag, CHO parental Ca, OX1R antag-2)
CCCC(=O)Nc1ccc(NC(=S)NC(=O)c2ccccc2[N+](=O)[O-])cc1	none
COC(=O)C1=C(C)N(C)C(=NCc2ccc(OC)cc2)NC1c1cccc(F)c1 (stereo not drawn)	none (no result: OX1R antag-1, GPR7 antag, CHO parental Ca, OX1R antag-2)
Cc1cc[n+](C2=C([O-])c3ccccc3C(=O)/C2=N\S(=O)(=O)c2cccs2)cc1C	OX1R antag-1 106.2 | OX1R HTRF confirm inactive | CHO-K1 HTRF 24.7
COc1ccc(-c2oc3c(c2C(=O)OCCCO)C(OCCO)CCC3)cc1 (stereo not drawn)	none (no result: OX1R antag-1, GPR7 antag, CHO parental Ca, OX1R antag-2)
COc1cc2ccccc2cc1C(=O)N(CCN(C)C)c1nc2c(F)cc(F)cc2s1	none
O=C(CSc1ncnc2nc[nH]c12)c1ccc2ccccc2c1	OX1R antag-1 84 | OX1R HTRF confirm inactive | CHO-K1 HTRF inactive
Cc1ccc(Nc2ccc(NCc3ccccc3)nn2)cc1C	none
CN(C)CCNc1nc(Oc2cccc(F)c2)c2sccc2n1	none (no result: OX1R antag-1, GPR7 antag, CHO parental Ca, OX1R antag-2)
COc1ccc(OCC(=O)Nc2c(C(=O)N3CCN(C)CC3)oc3ccccc23)cc1	none
NC(=O)CSc1ncc(-c2ccc([N+](=O)[O-])cc2)[nH]1	OX1R antag-1 80.5 | OX1R HTRF confirm inactive | CHO-K1 HTRF 33.5
NS(=O)(=O)c1ccc(CCNCc2ccccc2OCc2ccc(Cl)cc2)cc1	none
O=S(=O)(NCc1ccc(Cl)c(Cl)c1)c1cc(Cl)ccc1N1CC[C@@H](O)C1	none (no result: OX1R antag-1, GPR7 antag, CHO parental Ca, OX1R antag-2)
Cc1cc(C)c2[nH]c3nc(SCC(=O)O)nnc3c2c1	OX1R antag-1 104.3 | OX1R HTRF confirm inactive | CHO-K1 HTRF inactive
Cc1nc2c(C(=O)Nc3ccc(N4CCCC(O)C4)cc3)snc2c(=O)[nH]1 (stereo not drawn)	OX1R antag-1 94.8 | OX1R HTRF confirm inactive | CHO-K1 HTRF 58.7
C=CCOc1ccc(CNc2ccc3[nH]c(=O)[nH]c3c2)cc1OCC	OX1R antag-1 112 | OX1R HTRF confirm inactive | CHO-K1 HTRF inactive
NC(=S)N/N=C/c1ccc2cccc(OCc3ccccc3)c2n1	none
COC(=O)c1nn(-c2ccc(OC)cc2)c(=O)c2c(N)sc(C)c12	OX1R antag-1 82.7 | OX1R HTRF confirm inactive | CHO-K1 HTRF 43.3
CN(C)CCCNc1nc(-c2ccccc2)c2c(c1C#N)CC(C)(C)OC2	none
CCC(NC(=O)c1ccc([N+](=O)[O-])cc1[N+](=O)[O-])c1ccccc1 (stereo not drawn)	OX1R antag-1 114.4 | OX1R HTRF confirm 55.3 | CHO-K1 HTRF 50.1
N#Cc1cc([N+](=O)[O-])cnc1N(CCO)CCO	OX1R antag-1 82 | OX1R HTRF confirm inactive | CHO-K1 HTRF 22
CN(CCO)C1=NS(=O)(=O)c2cc([N+](=O)[O-])ccc21	OX1R antag-1 95.1 | OX1R HTRF confirm 66.3 | CHO-K1 HTRF 93.9
COc1ccc(CCn2cnn3c(=O)c4ccccc4nc3c2=O)cc1OC	none (no result: OX1R antag-1, GPR7 antag, CHO parental Ca, OX1R antag-2)
C#CCNC(=O)C[C@H]1C[C@@]2(C(=O)OC)C(=C[C@H](C(C)(C)C)O[C@@H]2C)N(Cc2ccc3c(c2)OCO3)C1=O	none (no result: OX1R antag-1, GPR7 antag, CHO parental Ca, OX1R antag-2)
c1ccc(-c2nnc3oc(-c4cccs4)nn23)cc1	none (no result: OX1R antag-1, GPR7 antag, CHO parental Ca, OX1R antag-2)
O=C(NCCc1ccccc1)[C@@H]1CC=C[C@@H]2CCN(Cc3ccc(Cl)c(Cl)c3)C(=O)[C@@H]21	OX1R antag-1 82 (no result: GPR7 antag) | OX1R HTRF confirm 66 | CHO-K1 HTRF inactive
Cc1c(Cl)c([N+](=O)[O-])nn1CCCC(=O)N(Cc1ccccc1)Cc1ccccc1	OX1R antag-1 84 | OX1R HTRF confirm 85 | CHO-K1 HTRF inactive
COc1cccc2[nH]c3c(N4CCc5ccccc5C4)ncnc3c12	none (no result: GalR3 antag)
COc1cccc(C(NC(C)=O)c2nc(-c3ccc(OC)nc3)cs2)c1 (stereo not drawn)	none (no result: OX1R antag-1, GPR7 antag, CHO parental Ca, OX1R antag-2)
CCN(Cc1ccccc1)c1ccc(N=Nc2nn(C)c(C)c2[N+](=O)[O-])cc1	none
Cc1ccsc1C(=O)Nc1ccc(O)c(-c2nc3ccccc3s2)c1	OX1R antag-1 81 | OX1R HTRF confirm 73 | CHO-K1 HTRF inactive
COc1ccc(C(=O)NCC2CCN(C(=O)C(=O)c3cc4ccccc4o3)CC2)cc1	none (no result: OX1R antag-1, GPR7 antag, CHO parental Ca, OX1R antag-2)
Cc1ccccc1NC(=O)c1nn(C)c(C(=O)Nc2ccccc2C)c1[N+](=O)[O-]	none
CCO/C(C)=N/n1c2nc3ccccc3nc2c2c(=O)n(C3CCCC3)c(C)nc21	OX1R antag-1 100 | OX1R HTRF confirm inactive | CHO-K1 HTRF 36
COc1ccc(N=NC2=C(O)CC(C)(C)CC2=O)cc1	OX1R antag-1 102 | OX1R HTRF confirm inactive | CHO-K1 HTRF 28
O=[N+]([O-])c1ccc(C[n+]2cccc3ccc4cccnc4c32)cc1	OX1R antag-1 137.5 | OX1R HTRF confirm inactive | CHO-K1 HTRF 56.3
COc1ccc(C(=O)N/C(=C/c2cccs2)C(=O)N2CCN(C)CC2)cc1	none (no result: OX1R antag-1, GPR7 antag, CHO parental Ca, OX1R antag-2)

Screening data (PubChem)
